Laboratory results as given in ChEMBL document CHEMBL2057080, “Synthesis, biological evaluation, and structure-activity relationships of a novel class of apurinic/apyrimidinic endonuclease 1 inhibitors” (J Med Chem, 2012).
In brackets after ≈: the same amount, converted by molar mass. Activity calls are given as the source filed them. The calls are words filed in the database; no cut-off is given here.

Assays:
[1] = target: T1, DNA repair nuclease/redox regulator APEX1 (Homo sapiens, UniProt P27695); test: Inhibition of human recombinant APE1 after 15 mins by fluorescence based HTS assay
T1 sequence (P27695 whole entry): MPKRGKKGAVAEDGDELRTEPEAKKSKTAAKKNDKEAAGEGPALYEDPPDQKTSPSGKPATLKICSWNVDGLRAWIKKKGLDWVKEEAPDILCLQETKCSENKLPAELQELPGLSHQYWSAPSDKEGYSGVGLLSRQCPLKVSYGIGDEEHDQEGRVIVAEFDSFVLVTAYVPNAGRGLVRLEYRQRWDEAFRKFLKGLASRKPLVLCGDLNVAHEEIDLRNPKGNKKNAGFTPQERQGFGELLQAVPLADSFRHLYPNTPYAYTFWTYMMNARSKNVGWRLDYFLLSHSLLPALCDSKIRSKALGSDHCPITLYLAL
In short: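 APE1 inhibition was measured in the fluorescence-based qHTS format at up to 57 µM. IC50 is the average of three separate experiments.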

[2] = target: T1, DNA repair nuclease/redox regulator APEX1; test: Inhibition of human APE1 expressed in Escherichia coli rosetta using fluorescein-dabcyl-containing oligonucleotide as substrate after 5 mins by fluorescence spectrophotometry
HeLa [3] = test: Potentiation of methyl methanesulfonate cytotoxic activity against human HeLa cells assessed as decrease in cell viability at 5 to 10 uM after 24 hrs by CellTiterGlo assay; type: functional, cell-based
In short: (§1)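 HeLa cells were seeded at 6K per well in DMEM/10% FBS and attached overnight. The medium was replaced with compound (5–30 µM) with or without MMS (0.4 mM) or TMZ (1 mM), followed by 24 h at 37 °C. Viability was read with CellTiter-Glo luminescence relative to DMSO, in duplicate. Combination values were normalized to the alkylating agent alone.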

[4] = target: T1, DNA repair nuclease/redox regulator APEX1; test: Inhibition of APE1 activity in human HeLa cells assessed as fold increase in genomic AP site accumulation after 24 hrs by aldehyde reactive probe-based assay in presence of methyl methanesulfonate; type: cell-based
In short: (§2)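 HeLa cells at 80% confluency were treated for 24 h at 37 °C with DMSO, 275 µM MMS, or 7.5 µM inhibitor, alone or combined with MMS. Genomic DNA (100 ng/µL) was labelled with Aldehyde Reactive Probe and AP sites were quantified, in triplicate. Significance was tested by Student's t test.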

Plasma [5] = test: Cmax in CD1 mouse plasma at 30 mg/kg, ip; type: ADME, organism-based; parameters: dose 30 mg/kg, route intraperitoneal; conditions: in vivo
In short: (§3)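 Male CD1 mice, 6–8 weeks old, n = 3, were given 30 mg/kg IP in 50% PEG 200 or PEG 400 plus 10% Cremophor EL in saline. Cardiac-puncture blood was taken at 0.25, 0.5, 1, 2, 4, 8, 12 and 24 h, with heparin plasma. Brain values were multiplied by 5, and LC/MS/MS was used. The brain/plasma ratio is the average over the 8 time points.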

Plasma [6] = test: Tmax in CD1 mouse plasma at 30 mg/kg, ip; type: ADME, organism-based; parameters: dose 30 mg/kg, route intraperitoneal; conditions: in vivo; in short: as §3
Brain [7] = test: Tmax in CD1 mouse brain at 30 mg/kg, ip; type: ADME, organism-based; parameters: dose 30 mg/kg, route intraperitoneal; conditions: in vivo; in short: as §3
[8] = target: T1, DNA repair nuclease/redox regulator APEX1; test: Inhibition of APE1 in human HeLa cells assessed as accumulation of genomic AP sites at 7.5 uM after 24 hrs by aldehyde reactive probe-based assay relative to control; type: cell-based; in short: as §2
HeLa [9] = test: Potentiation of methyl methanesulfonate cytotoxic activity against human HeLa cells assessed as decrease in cell viability at 1 to 2 uM incubated for 8 hrs measured after 56 hrs post compound wash-out by Hoechst 33342 staining-based assay; type: functional
HeLa [10] = test: Cytotoxicity against human HeLa cells at 15 uM after 24 hrs by CellTiterGlo assay; type: functional; in short: as §1
HeLa [11] = test: Potentiation of temozolomide cytotoxic activity against human HeLa cells assessed as decrease in cell viability at 5 to 10 uM after 24 hrs by CellTiterGlo assay; type: functional, cell-based; in short: as §1
[12] = target: T1, DNA repair nuclease/redox regulator APEX1; test: Competitive inhibition of recombinant APE1 using […]-5'-AP-DNA as substrate assessed as decrease in APE1-DNA complex formation at 30 uM incubated for 10 mins prior to substrate addition measured after 5 mins by electrophoretic mobility shift assay
In short: (§4)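 APE1 (~28 nM) was preincubated without inhibitor (1% DMSO) or with 1, 3, 10, 30 or 100 µM inhibitor for 10 min on ice. Then 100 fmol (10 nM) 32P AP-DNA was added for 5 min on ice. Complexes were resolved on an 8% native gel and quantified by phosphorimager relative to control, in three independent replicates.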

Brain [13] = test: Cmax in CD1 mouse brain at 30 mg/kg, ip; type: ADME, organism-based; parameters: dose 30 mg/kg, route intraperitoneal; conditions: in vivo; in short: as §3
[14] = Chemical stability of the compound in PBS at pH 7.4 assessed as compound remaining after 48 hrs; type: physicochemical; conditions: buffer, pH 7.4, 48 h
In short: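 The compound was held in PBS pH 7.4 and the percent remaining was measured after 48 h. Done by a contract lab, and values are the average of two experiments.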

[15] = target: T1, DNA repair nuclease/redox regulator APEX1; test: Inhibition of recombinant APE1 using […]-5'-AP-DNA as substrate incubated for 15 mins prior to substrate addition measured after 5 mins by PAGE analysis
[16] = target: T1, DNA repair nuclease/redox regulator APEX1; test: Competitive inhibition of recombinant APE1 using […]-5'-AP-DNA as substrate assessed as decrease in APE1-DNA complex formation incubated for 10 mins prior to substrate addition measured after 5 mins by electrophoretic mobility shift assay; in short: as §4
CYP3A4 = CYP3A4 (Homo sapiens, UniProt P08684); test: Inhibition of CYP3A4 at 10 uM; type: ADME
Sequence of CYP3A4 (P08684 whole entry): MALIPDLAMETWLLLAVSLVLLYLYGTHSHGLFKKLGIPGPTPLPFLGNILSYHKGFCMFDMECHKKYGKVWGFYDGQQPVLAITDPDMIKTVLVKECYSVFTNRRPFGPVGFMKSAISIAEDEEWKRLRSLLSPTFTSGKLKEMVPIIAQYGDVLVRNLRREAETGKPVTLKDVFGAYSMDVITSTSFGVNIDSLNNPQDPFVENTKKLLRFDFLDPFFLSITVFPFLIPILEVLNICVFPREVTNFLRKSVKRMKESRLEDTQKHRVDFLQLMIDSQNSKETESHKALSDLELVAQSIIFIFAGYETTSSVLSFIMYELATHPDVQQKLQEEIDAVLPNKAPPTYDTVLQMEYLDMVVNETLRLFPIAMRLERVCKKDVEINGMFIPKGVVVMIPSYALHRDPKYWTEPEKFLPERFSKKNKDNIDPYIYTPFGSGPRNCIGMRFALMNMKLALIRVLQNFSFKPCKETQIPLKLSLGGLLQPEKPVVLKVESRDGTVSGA

Plasma [17] = test: Half life in CD1 mouse plasma at 30 mg/kg, ip; type: ADME, organism-based; parameters: dose 30 mg/kg, route intraperitoneal; conditions: in vivo; in short: as §3
Liver = test: Half life in mouse liver microsomes; type: ADME, Microsome
In short: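 Stability in mouse liver microsomes reported as T1/2. Done by a contract lab, and values are the average of two experiments.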

[18] = Aqueous kinetic solubility of the compound in PBS at pH 7.4; type: physicochemical; conditions: read-out: Kinetic_solubility
Brain [19] = test: Half life in CD1 mouse brain at 30 mg/kg, ip; type: ADME, organism-based; parameters: dose 30 mg/kg, route intraperitoneal; conditions: in vivo; in short: as §3
Plasma [20] = test: Half life in mouse plasma; type: ADME, cell-free
In short: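 Stability in mouse plasma reported as T1/2. Done by a contract lab, and values are the average of two experiments.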

[21] = target: T1, DNA repair nuclease/redox regulator APEX1; test: Inhibition of APE1 in human HeLa whole cell extract using […]-5'-AP-DNA as substrate assessed as activity remaining at 100 uM incubated for 15 mins prior to substrate addition measured after 5 mins by PAGE analysis relative to control
In short: (§5)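 HeLa whole cell extract (300 ng; KCl-extracted hypotonic lysate) was preincubated with inhibitor for 15 min at room temperature, at 100 µM or at 0–100 µM. Then 0.5 pmol 32P AP-DNA was added for 5 min at 37 °C. Samples were run on denaturing PAGE, and incision is reported relative to the no-inhibitor control, from three independent measurements.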

CYP2D6 = CYP2D6 (Homo sapiens, UniProt P10635); test: Inhibition of CYP2D6 at 10 uM; type: ADME
Sequence of CYP2D6 (P10635 whole entry): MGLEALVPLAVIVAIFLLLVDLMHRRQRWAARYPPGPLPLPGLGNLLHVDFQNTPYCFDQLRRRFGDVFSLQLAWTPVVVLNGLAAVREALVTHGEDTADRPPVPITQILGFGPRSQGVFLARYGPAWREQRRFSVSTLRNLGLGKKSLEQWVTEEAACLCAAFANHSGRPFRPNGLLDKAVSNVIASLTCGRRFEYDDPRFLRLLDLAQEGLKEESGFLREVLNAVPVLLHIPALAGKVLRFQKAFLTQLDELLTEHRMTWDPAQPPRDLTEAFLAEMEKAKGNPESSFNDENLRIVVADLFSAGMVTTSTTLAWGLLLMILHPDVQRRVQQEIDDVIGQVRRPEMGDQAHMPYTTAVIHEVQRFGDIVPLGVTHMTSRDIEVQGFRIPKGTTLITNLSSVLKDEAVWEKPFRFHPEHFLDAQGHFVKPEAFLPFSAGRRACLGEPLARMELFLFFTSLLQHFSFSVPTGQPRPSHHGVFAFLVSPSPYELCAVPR

Mus musculus = test: Toxicity in CD1 mouse assessed as adverse effect at 30 mg/kg, ip after 24 hrs; type: organism-based; parameters: dose 30 mg/kg, route intraperitoneal; conditions: in vivo
In short: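 Male CD1 mice, 6–8 weeks old, were given 30 mg/kg IP in PEG/Cremophor EL saline vehicle.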

[22] = target: T1, DNA repair nuclease/redox regulator APEX1; test: Competitive inhibition of recombinant APE1 using […]-5'-AP-DNA as substrate assessed as decrease in APE1-DNA complex formation at 10 to 100 uM preincubated with substrate for 15 mins prior to enzyme addition measured after 5 mins by electrophoretic mobility shift assay
[23] = target: T1, DNA repair nuclease/redox regulator APEX1; test: Competitive inhibition of recombinant APE1 using […]-5'-AP-DNA as substrate incubated for 15 mins prior to substrate addition measured after 5 mins by Lineweaver-Burk plot analysis
In short: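 APE1 (~28 pM) was incubated with 0, 5, 10 or 20 µM inhibitor for 15 min at room temperature. 32P AP-DNA was added at 5–100 nM, followed by 5 min at 37 °C and denaturing PAGE. Velocities were measured, and KM and kcat came from Lineweaver–Burk plots.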

HeLa [24] = test: Potentiation of temozolomide cytotoxic activity against human HeLa cells assessed as decrease in cell viability at 1 to 2 uM incubated for 8 hrs measured after 56 hrs post compound wash-out by Hoechst 33342 staining-based assay; type: functional
[25] = target: T1, DNA repair nuclease/redox regulator APEX1; test: Inhibition of APE1 in human HeLa whole cell extract using […]-5'-AP-DNA as substrate at 10 uM incubated for 15 mins prior to substrate addition measured after 5 mins by PAGE analysis; in short: as §5
HeLa [26] = test: Potentiation of methyl methanesulfonate cytotoxic activity against human HeLa cells assessed as decrease in cell viability at 2.5 to 5 uM incubated for 8 hrs measured after 56 hrs post compound wash-out by Hoechst 33342 staining-based assay; type: functional
HeLa [27] = test: Cytotoxicity against human HeLa cells at 30 uM after 24 hrs by CellTiterGlo assay; type: functional; in short: as §1
HeLa [28] = test: Potentiation of methyl methanesulfonate cytotoxic activity against human HeLa cells assessed as decrease in cell viability at 10 to 15 uM after 24 hrs by CellTiterGlo assay; type: functional, cell-based; in short: as §1
HeLa [29] = test: Potentiation of temozolomide cytotoxic activity against human HeLa cells assessed as decrease in cell viability at 10 to 15 uM after 24 hrs by CellTiterGlo assay; type: functional, cell-based; in short: as §1
HeLa [30] = test: Potentiation of temozolomide cytotoxic activity against human HeLa cells assessed as decrease in cell viability at 2.5 to 5 uM incubated for 8 hrs measured after 56 hrs post compound wash-out by Hoechst 33342 staining-based assay; type: functional

SMILES | IC50 [1] [µM] | fold change (FC) [4] | Cmax (Plasma [5]) [µM] | Tmax (Plasma [6]) [h] | Tmax (Brain [7]) [h] | inhibition [8] | inhibition [12] | Cmax (Brain [13]) [µM] | Stability [14] [%] | inhibition [16] | inhibition at 10 µM (CYP3A4) [%] | t1/2 (Plasma [17]) [h] | t1/2 (Liver) [h] | solubility kinetic [18] [µM] | t1/2 (Brain [19]) [h] | t1/2 (Plasma [20]) [h] | Activity [21] [%] | inhibition at 10 µM (CYP2D6) [%] | Activity (Mus musculus) | inhibition [22] | further results
Cc1cc(C)c2c(N)c3cccc(C)c3nc2n1 | 32 |  |  |  |  |  |  |  |  |  |  |  |  |  |  |  |  |  |  |  | IC50 [2]: 32 µM
CC(=O)Nc1sc2c(c1-c1nc3ccccc3s1)CCN(C(C)C)C2 | 2 | 3 | 16 | 0.25 | 0.25 | Active | Active | 217 | 100 | Dose-dependent effect | 53 | 2.1 | 1.33 | 20.4 (≈ 7.58 µg/mL) | 1 | > 4.17 | 0.6 | 0 | Non-toxic | Active | Activity (HeLa [3]): Active; Activity (HeLa [9]): Active; Activity (HeLa [10]): 50%; Activity (HeLa [11]): Active; IC50 [15]: 12 µM; inhibition [23]: Active; Activity (HeLa [24]): Active
CC(=O)Nc1sc2c(c1-c1nc3ccccc3s1)CNC2 | 3.3 | 3 | 36 | 0.25 | 0.25 | Active | Active | 92 | 100 | Dose-dependent effect | 50 | 5 | 0.13 | 51.6 (≈ 16.3 µg/mL) | 2.5 | 3.55 | 0.1 | 39 | Non-toxic | Active | inhibition [25]: Active; Activity (HeLa [26]): Active; Activity (HeLa [27]): 50%; Activity (HeLa [28]): Active; Activity (HeLa [29]): Active; Activity (HeLa [30]): Active; inhibition [23]: Active
